Experimental data: ChEMBL document CHEMBL4251567 (Eur J Med Chem, 2018)

Key:
[1] = biological target: T1, Protein deacetylase HDAC6 (Homo sapiens) (UniProt Q9UBN7); assay: Inhibition of HDAC6 in human U937 cells assessed as increase in acetyl-alpha-tubulin levels after 18 hrs by Western blot method; type: cell-based
T1 sequence (whole entry): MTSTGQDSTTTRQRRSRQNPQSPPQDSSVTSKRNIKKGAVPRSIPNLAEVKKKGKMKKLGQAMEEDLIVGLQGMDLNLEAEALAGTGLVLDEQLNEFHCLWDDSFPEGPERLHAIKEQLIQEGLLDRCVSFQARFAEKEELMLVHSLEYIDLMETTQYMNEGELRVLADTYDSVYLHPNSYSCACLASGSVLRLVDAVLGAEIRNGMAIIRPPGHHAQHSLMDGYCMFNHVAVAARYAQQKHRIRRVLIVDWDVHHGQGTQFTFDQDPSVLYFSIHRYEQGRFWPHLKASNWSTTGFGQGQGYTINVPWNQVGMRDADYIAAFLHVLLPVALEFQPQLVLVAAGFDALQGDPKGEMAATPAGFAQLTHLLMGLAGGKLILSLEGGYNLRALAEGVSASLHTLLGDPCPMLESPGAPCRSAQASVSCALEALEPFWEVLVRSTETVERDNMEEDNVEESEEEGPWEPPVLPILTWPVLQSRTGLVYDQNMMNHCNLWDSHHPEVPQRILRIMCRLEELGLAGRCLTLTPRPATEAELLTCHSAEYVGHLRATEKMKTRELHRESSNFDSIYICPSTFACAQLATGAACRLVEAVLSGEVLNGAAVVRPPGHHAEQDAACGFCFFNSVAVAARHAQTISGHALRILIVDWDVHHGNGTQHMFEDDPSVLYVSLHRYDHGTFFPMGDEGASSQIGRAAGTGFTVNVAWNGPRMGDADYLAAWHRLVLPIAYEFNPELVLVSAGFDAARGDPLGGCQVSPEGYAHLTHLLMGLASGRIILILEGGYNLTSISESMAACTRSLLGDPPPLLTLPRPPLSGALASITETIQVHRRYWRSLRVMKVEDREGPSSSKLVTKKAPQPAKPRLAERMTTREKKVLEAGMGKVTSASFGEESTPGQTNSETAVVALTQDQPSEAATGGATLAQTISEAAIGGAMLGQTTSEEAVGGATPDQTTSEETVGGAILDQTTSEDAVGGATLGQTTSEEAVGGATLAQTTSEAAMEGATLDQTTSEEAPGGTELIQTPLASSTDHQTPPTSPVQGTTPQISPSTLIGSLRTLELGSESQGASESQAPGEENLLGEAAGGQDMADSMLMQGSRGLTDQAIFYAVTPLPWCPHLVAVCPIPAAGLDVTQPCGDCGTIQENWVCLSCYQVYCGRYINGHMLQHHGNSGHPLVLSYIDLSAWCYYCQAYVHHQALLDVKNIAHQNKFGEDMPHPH
How it was run: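 U937 cells (10^6/well in RPMI-1640 with 10% FCS) treated 18 h at 37 °C, 5% CO2 with inhibitor or DMSO (1% final). Lysates separated on 16% SDS-PAGE and blotted to PVDF. Probed with anti-acetyl-α-tubulin(Lys40) and anti-acetyl-H3(Lys9), GAPDH as load control; ECL detection. Blots representative of three trials.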

[2] = biological target: T1, Protein deacetylase HDAC6 (Homo sapiens); assay: Inhibition of HDAC6 in human HeLa-S3 cell lysates assessed as remaining activity at 8 x 10^-7 M preincubated for 15 mins followed by HDAC-Glo substrate addition measured after 30 to 40 mins by […] relative to control
How it was run: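 HDAC6 captured on an anti-HDAC6 antibody-coated plate (2 μg/mL, pH 9.4 carbonate buffer, milk-blocked). HeLa-S3 lysate loaded at 1 mg/mL, 1 h at 4 °C, then washed. 15 min RT preincubation with inhibitor in DMSO; HDAC-Glo reagent added, luminescence read at 30-40 min. Concentrations are final. Background = no-antibody well; values are % activity versus DMSO control.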

[3] = biological target: Histone deacetylase 1 (Homo sapiens) (UniProt Q13547); assay: Inhibition of HDAC1 in human HeLa-S3 cell lysates assessed as remaining activity at 8 x 10^-6 M preincubated for 15 mins followed by HDAC-Glo substrate addition measured after 30 to 40 mins by […] relative to control
[4] = biological target: Histone deacetylase 1 (Homo sapiens) (UniProt Q13547); assay: Inhibition of HDAC1 in human HeLa-S3 cell lysates assessed as remaining activity at 4 x 10^-6 M preincubated for 15 mins followed by HDAC-Glo substrate addition measured after 30 to 40 mins by […] relative to control
How it was run: (§1)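 HDAC1 was captured from HeLa-S3 lysate (100 μg/mL) onto wells precoated with anti-HDAC1 antibody (10 μg/mL, carbonate buffer pH 9.4) and milk-blocked, 1 h at 4 °C, then washed. Inhibitor in DMSO was added in HDAC-Glo buffer for 15 min at room temperature. HDAC-Glo reagent was added and luminescence read after 30-40 min. Concentrations are final. No-antibody background subtracted; % of DMSO control.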

[5] = biological target: Histone deacetylase 3 (Homo sapiens) (UniProt O15379); assay: Inhibition of HDAC3 in human HeLa-S3 cell lysates assessed as remaining activity at 4 x 10^-6 M preincubated for 15 mins followed by HDAC-Glo substrate addition measured after 30 to 40 mins by fluorimetric method relative to control
How it was run: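 Antibody-capture (ELISA-type) assay: HDAC antibody coated in carbonate/bicarbonate buffer pH 9.4, wells blocked with 5% milk in TBST. HeLa-S3 lysate added at 1 mg/mL for HDAC3, 1 h at 4 °C, then washed. Inhibitor in DMSO preincubated 15 min at RT in HDAC-Glo buffer. HDAC-Glo reagent added, luminescence read after 30-40 min. Concentrations are final. Background = no-antibody well; activity given as % of DMSO control.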

[6] = biological target: Histone deacetylase 2 (Homo sapiens) (UniProt Q92769); assay: Inhibition of HDAC2 in human HeLa-S3 cell lysates assessed as remaining activity at 4 x 10^-6 M preincubated for 15 mins followed by HDAC-Glo substrate addition […] relative to control
[7] = biological target: Histone deacetylase 2 (Homo sapiens) (UniProt Q92769); assay: Inhibition of HDAC2 in human HeLa-S3 cell lysates assessed as remaining activity at […] preincubated for 15 mins followed by HDAC-Glo substrate addition measured after 30 to 40 mins by […] relative to control
[8] = biological target: Histone deacetylase 1 (Homo sapiens) (UniProt Q13547); assay: Inhibition of HDAC1 in human HeLa-S3 cell lysates assessed as remaining activity at 1 x 10^-6 M preincubated for 15 mins followed by HDAC-Glo substrate addition measured after 30 to 40 mins by fluorimetric method relative to control; how it was run: as §1
[9] = biological target: T1, Protein deacetylase HDAC6 (Homo sapiens); assay: Inhibition of HDAC6 in human HeLa-S3 cell lysates assessed as remaining activity at […] preincubated for 15 mins followed by HDAC-Glo substrate addition measured after 30 to 40 mins by […] relative to control
[10] = biological target: Histone deacetylase (Homo sapiens) (UniProt Q13547+O15379+Q9UBN7+Q92769+Q9UQL6+Q8WUI4+Q9BY41+Q96DB2+P56524+Q9UKV0+Q969S8); assay: Inhibition of HDAC in human HeLa-S3 cell lysates assessed as residual activity at 3 x 10^-6 M preincubated for 15 mins followed by HDAC-Glo substrate addition measured after 35 mins by […] relative to control; type: protein assay

Histone deacetylase 1 (Homo sapiens), sequence (Q13547 whole entry): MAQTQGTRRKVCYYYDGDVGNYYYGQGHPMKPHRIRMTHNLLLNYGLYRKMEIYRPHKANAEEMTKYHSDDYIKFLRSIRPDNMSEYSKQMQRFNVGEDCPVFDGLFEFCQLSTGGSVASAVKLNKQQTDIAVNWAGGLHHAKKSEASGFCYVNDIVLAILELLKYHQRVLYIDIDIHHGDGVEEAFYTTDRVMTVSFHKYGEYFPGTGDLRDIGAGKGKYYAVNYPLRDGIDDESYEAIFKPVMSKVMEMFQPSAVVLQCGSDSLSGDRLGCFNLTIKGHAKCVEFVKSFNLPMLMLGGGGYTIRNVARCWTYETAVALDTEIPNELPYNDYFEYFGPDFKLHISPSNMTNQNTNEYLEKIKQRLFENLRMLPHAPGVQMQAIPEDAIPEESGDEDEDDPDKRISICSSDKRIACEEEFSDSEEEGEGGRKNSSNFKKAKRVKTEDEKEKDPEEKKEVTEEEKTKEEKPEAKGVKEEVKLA
Histone deacetylase 2 (Homo sapiens), sequence (Q92769 whole entry): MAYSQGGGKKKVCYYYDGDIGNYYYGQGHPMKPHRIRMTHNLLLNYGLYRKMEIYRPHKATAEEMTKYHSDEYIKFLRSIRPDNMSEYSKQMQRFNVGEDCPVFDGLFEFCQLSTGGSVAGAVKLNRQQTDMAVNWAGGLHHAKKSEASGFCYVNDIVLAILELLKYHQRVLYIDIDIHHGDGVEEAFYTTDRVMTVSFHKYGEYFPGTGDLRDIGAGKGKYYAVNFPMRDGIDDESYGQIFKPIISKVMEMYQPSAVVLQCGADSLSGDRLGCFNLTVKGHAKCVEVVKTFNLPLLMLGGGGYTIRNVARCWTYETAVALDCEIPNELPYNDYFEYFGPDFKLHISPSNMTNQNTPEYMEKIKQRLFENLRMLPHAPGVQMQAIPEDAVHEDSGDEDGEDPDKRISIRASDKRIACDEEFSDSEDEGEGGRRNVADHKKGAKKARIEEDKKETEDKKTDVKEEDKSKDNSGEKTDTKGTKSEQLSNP
Histone deacetylase 3 (Homo sapiens), sequence (O15379 whole entry): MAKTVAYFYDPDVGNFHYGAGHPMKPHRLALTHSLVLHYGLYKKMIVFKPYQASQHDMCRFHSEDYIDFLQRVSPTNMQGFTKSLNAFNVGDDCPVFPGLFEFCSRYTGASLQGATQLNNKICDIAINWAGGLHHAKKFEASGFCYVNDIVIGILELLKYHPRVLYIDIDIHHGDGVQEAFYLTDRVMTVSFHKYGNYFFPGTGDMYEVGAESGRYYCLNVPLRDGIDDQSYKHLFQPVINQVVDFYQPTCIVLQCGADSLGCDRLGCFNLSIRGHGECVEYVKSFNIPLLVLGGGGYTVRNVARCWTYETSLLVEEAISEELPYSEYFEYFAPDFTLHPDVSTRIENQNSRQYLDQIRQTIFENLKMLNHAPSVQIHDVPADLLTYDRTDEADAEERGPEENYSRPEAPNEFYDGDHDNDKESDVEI

O=C(CCC(CCCC(=O)Nc1ccccc1)Cc1ccccc1)NO (racemic)
inhibition [1]: Dose-dependent effect

O=C(CC[C@H](CCCC(=O)Nc1ccccc1)Cc1ccccc1)NO
Activity [2]: 16%

CCC(CCCC(=O)Nc1ccccc1)CCC(=O)NO (stereo not given)
Activity [3]: 32% | Activity [4]: 58% | Activity [5]: 64% | Activity [6]: 59% | Activity [7]: 87% | Activity [8]: 81% | Activity [9]: 18% | Activity [10]: 92%
